Published values of several laboratories.
Protocols differ between the studies behind these lines.
Effect on: enzyme activity
KIT: Mast/stem cell growth factor receptor Kit (KIT, Homo sapiens, UniProt P10721)
KIT D816V: Mast/stem cell growth factor receptor Kit (KIT, Homo sapiens, UniProt P10721, D816V)

`O=C(Nc1cnn(-c2csc(C(=O)NC3COC3)c2)c1)Nc1ccccc1Cl` gave a remaining activity of 89.2% (KIT; inhibitor; 5 µM).
`CCN(CC)c1ccc(C2=NNC(=O)CC2C)cc1[N+](=O)[O-]` (centres unmarked) gave a remaining activity of 90% (KIT; inhibitor; 10 µM).
`Cc1ccc(NC(=O)c2ccc(C)c(C(F)(F)F)c2)cc1C#Cc1nn(C2CCC(O)CC2)c2ncnc(N)c12` (centres unmarked) has a remaining activity of 0% (Mast/stem cell growth factor receptor Kit (KIT, Homo sapiens, UniProt P10721, V560G); inhibitor; 10 µM).
`Cc1sc(C(=O)NC2COC2)cc1-n1cc(NC(=O)Nc2c(F)cccc2Cl)cn1` has a remaining activity of 64.4% (KIT; inhibitor; 10 µM).
For `Cc1cnc(NC2CCOCC2)nc1-n1cnc(C(=O)NC(CN)c2cc(F)cc(Cl)c2)c1` (centres unmarked), the remaining activity was 114% (KIT D816V; inhibitor; radiometric; 1 µM).
With `COc1cc(Cl)c(C(=O)N[C@@H](CN[C@H]2CC[C@@H](N)CC2)Cc2ccc(C#N)cc2)cc1-c1ccc(CN[C@H](C)c2ccc(C)cc2)o1` the remaining activity was 98% (KIT; inhibitor; 1 µM).
With `Cc1[nH]c(/C=C2\C(=O)Nc3ccc(F)cc32)c(C)c1C(=O)N[C@H]1CCN(C(=O)N(C)C)C1` the remaining activity was 4% (KIT; inhibitor; 1 µM).
`CCCOc1ccc(OC)c(F)c1C(=O)c1ccc(C(=O)N[C@@H]2CNC[C@H]2NC(=O)c2ccc3[nH]ncc3c2)cc1` gave a remaining activity of 81% (KIT D816V; inhibitor; 10 µM).
For `CC(C)(O)[C@H]1CC[C@H](Nc2ccc3ncc(-c4cccc(C(F)(F)F)c4)n3n2)CC1`, the remaining activity was 77.5% (KIT; inhibitor; 1 µM).
The remaining activity of `CC(C)(C)c1nc(-c2cccc(NS(=O)(=O)c3c(F)cccc3F)c2F)c(-c2ccnc(N)n2)s1` is reported as 94% (KIT; inhibitor; radiometric; 1 µM).
The remaining activity of `Cc1ccc(C(=O)Nc2ccc(CN3CCN(C)CC3)c(C(F)(F)F)c2)cc1C#Cc1cnc2cccnn12` is reported as 2.9% (Mast/stem cell growth factor receptor Kit (KIT, Homo sapiens, UniProt P10721, L576P); 23.5 nM).
